Assay outcomes: PubChem, The Scripps Research Institute Molecular Screening Center
TCR CD3 inh = inhibitors of human TCR-CD3 interaction; TAMRA-labeled TCR probe fluorescence, biochemical; inhibition, % at 9.4 µM; actives 0.37% (n = 360,000); AID 651800; in the data active means inhibition above about 19%;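 further: recombinant mutant TCR 2C K166C tagged with TAMRA read by polarization; 0% = receptor in buffer alone and 100% = receptor with positive control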
HTRA1 inhibitor = inhibitors of human serine peptidase HTRA1; Q92743; recombinant HTRA1, FP-rhodamine activity-based probe, fluorescence polarization; inhibition, % at 5.96 µM; actives 0.5% (n = 340,000); AID 504803; in the data active means inhibition above about 36%;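 further: 0% = enzyme with DMSO and 100% = wells lacking enzyme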
ABHD4 inh = ABHD4 (mouse) inhibition, primary FP screen. Q8VD66. purified mABHD4, FP-Rh probe fluorescence polarization. inhibition, % at 8.92 µM. actives 0.54% (n = 370,000). AID 720543;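 active means inhibition exceeding the mean over every tested compound plus 3 SD, cut at about 30% in these data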;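 further: 0% = plate median of compound wells and 100% = S159A mutant with DMSO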
Target sequence (Q8VD66 whole entry, looked up): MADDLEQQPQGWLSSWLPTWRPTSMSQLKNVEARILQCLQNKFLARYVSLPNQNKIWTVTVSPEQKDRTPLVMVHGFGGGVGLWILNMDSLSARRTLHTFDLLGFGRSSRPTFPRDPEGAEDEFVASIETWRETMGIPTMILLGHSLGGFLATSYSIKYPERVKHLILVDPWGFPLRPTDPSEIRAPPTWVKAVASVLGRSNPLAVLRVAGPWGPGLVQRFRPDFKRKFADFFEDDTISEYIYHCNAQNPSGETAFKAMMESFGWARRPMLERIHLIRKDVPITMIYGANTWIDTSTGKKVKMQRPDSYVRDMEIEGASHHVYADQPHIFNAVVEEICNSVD
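system = mouse ABHD4 enzyme, wild type | medium = HEPES pH 7.0, NaCl, Pluronic buffer | also added = FP-Rh probe | incubation = Enzyme–compound pre-incubation 45 min, then probe 60 min, both 25 °C | technique = fluorescence polarization, excitation 525 nm, emission 598 nm, BODIPY TMR filters | controls = S159A mutant high control, sample median low control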
SIAE primary = blocks human sialic acid acetylesterase | Q9HAT2 | inhibition, % at 9.66 µM | SIAE FP-Rh probe binding, fluorescence polarization | actives 0.69% (n = 370,000);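 active means inhibition above a cutoff: mean of compounds within the control limits plus 3 SD of those, cut at about 17% in these data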;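 further: 0% = plate median of compound wells and 100% = probe without SIAE protein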
DDE Tn6 FP inh = DD(E)-Tn6 binding inhibition, primary FP screen. P02675. Fibrin DD(E) TRITC-Tn6 fluorescence polarization displacement. inhibition, % at 8.3 µM. actives 0.21% (n = 370,000). AID 720509;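 active means inhibition above a per-campaign cutoff: mean of compounds within control limits plus 3 SD, cut at about 15% in these data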;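 further: 0% = median of all compound wells on the plate and 100% = blocking peptide control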
Tn7 DDE FP = disrupts Tn7 cyclic peptide binding to fibrin D-Dimer-E complex | FP displacement of FITC-Tn7 peptide from fibrin DD(E); 0% = median of compound wells per plate | inhibition, % at 8.3 µM | actives 0.13% (n = 370,000) | AID 720508;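 active means inhibition above the mean of compounds falling within the control limits plus 3 SD of them, cut at about 14% in these data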;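 further: 0% = plate median of compound wells and 100% = 10 µM Aha-Tn7 peptide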
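Assay system: Fibrin-DD(E) protein isolated from polymerized human fibrin clots; read-out basis: percent inhibition; medium: Tris/NaCl/CaCl2 buffer, pH 7.8; signal: FP measurement; incubation: 10 min plus 3 h, room temperature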
Active calls of the source: *; · = no result shown; + = active, no number; ! = not confirmed by another sample. Rows were chosen to be rich in hits. Some 1.8% of all compounds tested hit in one or more screens of this group.

SMILES | TCR CD3 inh | HTRA1 inhibitor | ABHD4 inh | SIAE primary | DDE Tn6 FP inh | Tn7 DDE FP
CCCOC(=O)C1C2C=CC3(CN(c4ccc(Cl)c(F)c4)C(=O)C13)O2 (stereo not drawn) | -5 | 2 | -1 | 49* | -5 | 1
CC[C@@]1(O)C(=O)OCc2c1cc1n(c2=O)Cc2cc3c(CN(C)C)c(O)ccc3nc2-1 | 13 | 7 | 12 | 12 | 10 | 30*
COc1cc(OC)c(-c2c3cc(O)c(=O)cc-3oc3cc(O)c(O)cc23)cc1OC | -90 | -202 | -192 | -319 | + | -21
CN1\C(=C/C=C/C=C/C=[N+](C)C)C(C)(C)c2ccccc21 | -39 | -149 | -183 | -341 | 31* | -11
CC1CCN(C(=O)COc2cccc3c2CCN(Cc2ccccc2)C3=O)CC1 | -4 | -9 | 1 | 17* | -1 | 3
O=[N+]([O-])c1ccc2c(c1Nc1ccccc1)=NC1(CCCCC1)N=2 | 7 | 15 | 7 | 3 | -1 | -6
COc1ccc(C[N+]2=C(N)NC3=C4CCCCC4n4c(=O)n(-c5ccccc5)c(=O)n4C3C2)c(OC)c1 (stereo not drawn) | · | · | 20 | 0 | 2 | 1
COc1ccc(C(=O)Oc2c(CN3CCOCC3)cc(Cl)c3cccnc23)cc1 | -3 | 40* | 5 | -4 | 5 | -7
O=C(c1ccc(OCCN2CCCCC2)cc1)c1c(-c2ccc(O)cc2)sc2cc(O)ccc12 | 4 | 7 | 14 | 27*! | -11 | -2
COC(=O)[C@]12C[C@H](CC(=O)N3CCSCC3)C(=O)N(Cc3ccc4c(c3)OCO4)C1=C[C@H](C(C)C)O[C@@H]2C1CC1 | · | · | -1 | 0 | -4 | 0
O=C(Nc1ccc(Cl)cc1)c1cc2c(cc1O)[nH]c1ccccc12 | 4 | 16 | 13 | 51* | -12 | -7
Cc1ccc(C(=O)NC(Cc2cccc(F)c2)C(=O)O)cc1 (stereo not drawn) | 1 | -3 | -3 | 4 | 5 | -7
CCOc1ccc(NC(=S)NCc2cccnc2)cc1 | 0 | 6 | 4 | 4 | -1 | 0
C/C(CC(=O)Nc1cc(C)ccn1)=N\NC(=O)c1cccc(C)c1O | 35* | 33 | 11 | 4 | -5 | 3
CN(CCO)c1ccc(C=NNc2ccc([N+](=O)[O-])cc2S(=O)(=O)Nc2ccccc2C(=O)O)cc1 | 1 | · | 46* | 3 | 7 | 1
Cc1c(C#N)c(N)nc(Cl)c1C#N | 4 | -6 | -3 | 9 | 2 | 0
Cc1nc(CSc2ccc(Cl)cc2)cc(N2CCOCC2)n1 | -3 | -4 | 1 | -3 | 5 | 1
CN(C)C1=NCCN1CCCC1CCCCC1 | 2 | 4 | 3 | 1 | 4 | -2
CN1CCN(S(=O)(=O)c2ccc(NC(=O)c3ccccc3Cl)cc2)CC1 | -5 | 1 | -5 | -2 | -4 | -4
CCC(=O)OC1(C)C(=O)C=C2C=C(c3ccsc3)OC=C2C1=O (stereo not drawn) | · | 48* | · | · | · | ·
COC(=O)Cc1nnn2c1[C@@H](C)[C@@H](c1ccccc1Br)OC[C@@H]2c1ccccc1 | 3 | · | -8 | 3 | -6 | 1
COC(=O)[C@]12C[C@H](CC(=O)NCc3cccc(C(F)(F)F)c3)C(=O)N(Cc3ccc4c(c3)OCO4)C1=C[C@H](C(C)(C)C)O[C@@H]2C | 10 | · | -3 | 2 | -2 | 6
Cc1cc(C)c2c(ccc3ccccc32)n1 | -4 | -4 | 4 | 2 | -2 | -4
O=S(=O)(N[C@@H]1CCCC[C@@H]1N1CCOCC1)c1ccc(Cl)cc1 | · | · | 3 | 0 | -2 | -3
O=C(COc1ccc2ccccc2c1)Nc1cccc(C(=O)Nc2ccccc2C(=O)O)c1 | 9 | -116 | -149 | -89 | -5 | -4
SMILES | TCR CD3 inh | HTRA1 inhibitor | ABHD4 inh | SIAE primary | DDE Tn6 FP inh | Tn7 DDE FP
O=c1c2ccccc2n(Cc2ccccc2)n1[C@@H](Cc1ccccc1)Cn1cc(C2CCCC2)nn1 | · | · | 4 | 8 | 5 | 10
O=C(OCC#CCSc1nnc(-c2cccc3ccccc23)o1)c1ccc(SC(F)(F)F)cc1 | · | · | 6 | 2 | 1 | -3
Cc1ccccc1NS(=O)(=O)c1ccc(OCC(=O)N2CCCC2)cc1 | 4 | 5 | -2 | -1 | -1 | 2
C=CCN1C(=O)/C(=C2/Sc3ccccc3N2CCCS(=O)(=O)O)SC1=S | 2 | 17 | 36* | 3 | -4 | 6
C/C(=N\NC(=O)c1ccc(Br)cc1)C1C(=O)c2ccccc2C1=O | 27* | 40* | 36* | 0 | 1 | 0
CCn1cc(C(=O)O)c(=O)c2cnc(N3CCN(C(=S)NC(=O)c4ccc(OC)cc4)CC3)nc21 | -8 | 1 | -3 | 17* | -8 | 3
CN1CC(c2ccccc2)C2(SC(=S)N(Cc3ccco3)C2=O)C12C(=O)Nc1ccccc12 (stereo not drawn) | 6 | -21 | -15 | -14 | 2 | 15*
Cc1cccc(-n2c(O)c(C=Nc3ccccc3O)c3ccccc3c2=O)n1 | 40* | 2 | 3 | -3 | -15 | -7
O=S(=O)(Nc1cc2nc3ccccc3nc2n1Cc1ccccc1)c1ccc(Cl)cc1 | -5 | 29 | 8 | 30* | -2 | -7
Cc1ccc(NC(=S)/C(C#N)=C2/Nc3ccccc3S2)cc1 | 7 | 1 | 63* | 4 | -5 | 2
Cc1ccc(Oc2coc3cc(OC(=O)c4cccs4)ccc3c2=O)cc1 | 4 | 70* | -10 | -9 | -3 | -10
CCCC[C@@H]1C(=O)N2N=C(c3ccccc3)c3ccccc3[C@H]2N2N=C(c3ccccc3)c3ccccc3[C@@H]12 | · | · | 2 | 7 | 0 | -2
COc1ccc(-n2c(=S)[nH]c3cc(C(=O)NCc4ccccc4)ccc3c2=O)c(OC)c1 | -3 | -16 | -9 | 2 | 1 | 1
CC(C)(C)c1ccc(OCCNCc2ccccc2)cc1 | -2 | 2 | 13 | -1 | 9 | -8
S=C(Nc1cc(Cl)cc(Cl)c1)NC(c1ccccc1)c1ccccc1 | · | · | -101 | -140 | 4 | -8
O=[N+]([O-])c1ccc2c(c1)N([O-])C1(CCCCC1)[N+]2=O | 4 | · | 53* | 13 | 5 | 2
CCN1CCN(Cc2ccc(NC(=O)c3cc(NC(=O)C(=O)c4c[nH]c5ccccc45)cc(OC)c3)cc2C(F)(F)F)CC1 | 11 | -128 | -74 | -109 | 44* | 4
COC(=O)[C@]12C[C@H](CC(=O)NCc3cccs3)C(=O)N(CCC3=CCCCC3)C1=C[C@H](C(C)C)O[C@@H]2C1CC1 | · | · | -3 | 4 | 0 | 7
COC(=O)C1CN(Cc2ccc(F)cc2)CCS(=O)(=O)N1Cc1cn(Cc2ccccc2)nn1 (stereo not drawn) | · | · | 8 | -2 | -5 | -2
